Source: ChEMBL document CHEMBL4725283, “Selective Peptidomimetic Inhibitors of NTMT1/2: Rational Design, Synthesis, Characterization, and Crystallographic Studies” (J Med Chem, 2020)
Activity calls are given as the source filed them. The calls are words filed in the database; no cut-off is given here.

Columns and labels:
Homo sapiens [1] = species: Homo sapiens; assay: Selectivity for human NTMT1 over human DNMT3b/3L at 100 uM
In short: (§1)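 Panel of 41 PKMTs, PRMTs, DNMTs and NTMT1/2, tested at 100 µM compound in duplicate (n=2).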

Homo sapiens [2] = species: Homo sapiens; assay: Selectivity for human NTMT1 over human MLL2 complex at 100 uM; in short: as §1
Homo sapiens [3] = species: Homo sapiens; assay: Selectivity for human NTMT1 over human SETD2 at 100 uM; in short: as §1
Homo sapiens [4] = species: Homo sapiens; assay: Selectivity for human NTMT2 over human DNMT3b/3L at 100 uM
In short: (§2)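 Single-point panel screen against 41 PKMTs, PRMTs, DNMTs and NTMT1/2. Each compound was tested at 100 µM, in duplicate (n=2).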

Homo sapiens [5] = species: Homo sapiens; assay: Selectivity for human NTMT2 over human DNMT1 at 100 uM; in short: as §2
[6] = target: T1, N-terminal Xaa-Pro-Lys N-methyltransferase 1 (Homo sapiens) (UniProt Q9BV86); assay: Competitive inhibition of recombinant human full-length His6-tagged NTMT1 (1 to 222 residues) expressed in Escherichia coli BL21-CodonPlus(DE3)-RIL competent cells pre-incubated for 10 mins in presence of fixed SAM and SAHH before varying levels of RCC1-6 addition and measured after 15 mins by fluorescence based SAHH-coupled assay; settings: time 25.0 min
T1 sequence (whole entry): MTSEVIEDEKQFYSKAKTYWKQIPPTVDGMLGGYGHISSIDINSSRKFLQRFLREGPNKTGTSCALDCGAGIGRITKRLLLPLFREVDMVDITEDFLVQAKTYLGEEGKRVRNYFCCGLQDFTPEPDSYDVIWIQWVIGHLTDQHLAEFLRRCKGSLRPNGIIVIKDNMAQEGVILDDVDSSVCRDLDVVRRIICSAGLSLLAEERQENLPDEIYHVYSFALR
In short: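 After 10 min at 37 °C, started with RCC1-6 at 0.5, 1, 1.5, 2, 4 or 8 µM. Read Ex 370/Em 500 nm for 15 min at 37 °C. Triplicate IC50 at each level plotted against [RCC1-6]/Km.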

Homo sapiens [7] = species: Homo sapiens; assay: Selectivity for human NTMT1 over human PRDMT6 at 100 uM; in short: as §1
Homo sapiens [8] = species: Homo sapiens; assay: Selectivity for human NTMT2 over human SUV39H1 at 100 uM; in short: as §2
Homo sapiens [9] = species: Homo sapiens; assay: Selectivity for human NTMT1 over human NSD1 at 100 uM; in short: as §1
Homo sapiens [10] = species: Homo sapiens; assay: Selectivity for human NTMT2 over human NSD1 at 100 uM; in short: as §2
[11] = target: T1, N-terminal Xaa-Pro-Lys N-methyltransferase 1 (Homo sapiens); assay: Substrate activity at recombinant human full-length His6-tagged NTMT1 (1 to 222 residues) expressed in Escherichia coli BL21-CodonPlus(DE3)-RIL competent cells by MALDI-MS analysis
Homo sapiens [12] = species: Homo sapiens; assay: Selectivity for human NTMT2 over human NSD2 T1150A mutant at 100 uM; in short: as §2
Homo sapiens [13] = species: Homo sapiens; assay: Selectivity for human NTMT2 over GST-tagged human METTL21A at 100 uM; in short: as §2
Homo sapiens [14] = species: Homo sapiens; assay: Selectivity for human NTMT2 over human PRDMT3 at 100 uM; in short: as §2
[15] = target: T2, Histone-lysine N-methyltransferase EHMT2 (Homo sapiens, UniProt Q96KQ7); assay: Inhibition of human His-tagged G9a (913 to 1193 residues) expressed in Escherichia coli BL21-CodonPlus(DE3)-RIL using H3-21 peptide as substrate preincubated for 10 mins in presence of SAM followed by substrate addition by fluorescence assay
T2 sequence (Q96KQ7 whole entry): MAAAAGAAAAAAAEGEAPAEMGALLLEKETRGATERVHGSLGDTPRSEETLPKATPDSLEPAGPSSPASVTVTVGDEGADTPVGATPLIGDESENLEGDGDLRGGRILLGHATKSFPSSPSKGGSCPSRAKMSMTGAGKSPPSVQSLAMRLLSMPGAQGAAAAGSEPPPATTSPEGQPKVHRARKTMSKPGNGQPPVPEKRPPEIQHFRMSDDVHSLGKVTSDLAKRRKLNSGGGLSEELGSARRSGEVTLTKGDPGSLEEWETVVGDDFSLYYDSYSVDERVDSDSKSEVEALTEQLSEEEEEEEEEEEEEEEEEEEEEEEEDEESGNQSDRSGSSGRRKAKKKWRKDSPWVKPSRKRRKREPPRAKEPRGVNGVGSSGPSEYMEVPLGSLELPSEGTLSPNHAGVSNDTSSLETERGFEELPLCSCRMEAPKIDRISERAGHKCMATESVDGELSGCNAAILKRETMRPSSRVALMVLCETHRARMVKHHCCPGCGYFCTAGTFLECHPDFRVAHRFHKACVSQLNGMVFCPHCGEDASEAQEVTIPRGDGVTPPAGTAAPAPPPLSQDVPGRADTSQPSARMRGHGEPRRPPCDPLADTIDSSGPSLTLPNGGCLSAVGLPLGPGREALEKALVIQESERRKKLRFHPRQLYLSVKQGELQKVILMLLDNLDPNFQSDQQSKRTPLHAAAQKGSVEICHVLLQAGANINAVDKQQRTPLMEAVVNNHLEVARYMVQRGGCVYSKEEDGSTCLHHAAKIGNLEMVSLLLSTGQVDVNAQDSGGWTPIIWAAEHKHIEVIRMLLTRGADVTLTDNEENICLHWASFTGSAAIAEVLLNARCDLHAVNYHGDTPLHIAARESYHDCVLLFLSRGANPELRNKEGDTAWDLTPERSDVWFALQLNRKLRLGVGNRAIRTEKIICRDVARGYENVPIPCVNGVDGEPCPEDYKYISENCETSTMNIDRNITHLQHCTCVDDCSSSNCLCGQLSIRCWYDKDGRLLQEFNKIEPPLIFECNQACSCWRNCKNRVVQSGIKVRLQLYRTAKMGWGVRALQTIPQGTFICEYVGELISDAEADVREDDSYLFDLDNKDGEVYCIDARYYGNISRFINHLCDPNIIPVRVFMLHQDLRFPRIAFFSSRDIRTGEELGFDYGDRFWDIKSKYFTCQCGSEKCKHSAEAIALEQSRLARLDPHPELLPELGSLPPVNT

Homo sapiens [16] = species: Homo sapiens; assay: Selectivity for human NTMT2 over human PRDMT6 at 100 uM; in short: as §2
Homo sapiens [17] = species: Homo sapiens; assay: Selectivity for human NTMT1 over human SUV39H1 at 100 uM; in short: as §2
Homo sapiens [18] = species: Homo sapiens; assay: Selectivity for human NTMT2 over human NSD2 at 100 uM; in short: as §2
Homo sapiens [19] = species: Homo sapiens; assay: Selectivity for human NTMT2 over human SUV39H at 100 uM; in short: as §2
Homo sapiens [20] = species: Homo sapiens; assay: Selectivity for human NTMT1 over human SUV39H at 100 uM; in short: as §1
Homo sapiens [21] = species: Homo sapiens; assay: Selectivity for human NTMT1 over human PRDMT7 at 100 uM; in short: as §1
[22] = target: T3, N-terminal Xaa-Pro-Lys N-methyltransferase 1 (Homo sapiens, UniProt Q9BV86); assay: Inhibition of recombinant human full-length His6-tagged NTMT1 (1 to 222 residues) expressed in Escherichia coli BL21-CodonPlus(DE3)-RIL competent cells pre-incubated for 10 mins in presence of SAM and SAHH before RCC1-6 addition and measured after 15 mins by fluorescence based SAHH-coupled assay
T3 sequence (Q9BV86 whole entry): T1 sequence (whole entry)
In short: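 Pre-incubated 10 min at 37 °C, then started with RCC1-6 (10 µL of 50 µM stock in 100 µL). Line 11 screened at 30 µM; line 12 used 0–100 µM three-fold series, four-parameter fit. Triplicate.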

Homo sapiens [23] = species: Homo sapiens; assay: Selectivity for human NTMT1 over human SET1b complex at 100 uM; in short: as §1

Selectivity ratio (Homo sapiens [1]): > 100
Selectivity ratio (Homo sapiens [2]): > 100
Selectivity ratio (Homo sapiens [3]): > 100
Selectivity ratio (Homo sapiens [4]): > 100
Selectivity ratio (Homo sapiens [5]): > 100
inhibition [6]: Active
Selectivity ratio (Homo sapiens [7]): > 100
Selectivity ratio (Homo sapiens [8]): > 100
Selectivity ratio (Homo sapiens [9]): > 100
Selectivity ratio (Homo sapiens [10]): > 100
Activity [11]: inactive
Selectivity ratio (Homo sapiens [12]): > 100
Selectivity ratio (Homo sapiens [13]): > 100
Selectivity ratio (Homo sapiens [14]): > 100
IC50 [15]: > 100000 nM
Selectivity ratio (Homo sapiens [16]): > 100
Selectivity ratio (Homo sapiens [17]): > 100
Selectivity ratio (Homo sapiens [18]): > 100
Selectivity ratio (Homo sapiens [19]): > 100
Selectivity ratio (Homo sapiens [20]): > 100
Selectivity ratio (Homo sapiens [21]): > 100
IC50 [22]: 890 nM
Selectivity ratio (Homo sapiens [23]): > 100
Compound: N=C(N)NCCC[C@H](NC(=O)[C@H](CCCCN)NC(=O)[C@@H]1CCCN1C(=O)Cc1ccc(O)cc1)C(N)=O
